Assay results pooled from the literature.
Lines come from different studies, so protocols differ.
Target: Mitogen-activated protein kinase 7 (MAPK7, Homo sapiens, UniProt Q13164)

Structure (SMILES)	read-out	mode	technique	cells	concentration	measurement	result
Cc1nc(N2CC[C@@H](O)C2)ncc1-c1cc(C(F)(F)F)cc2[nH]ncc12	binding	–	competition with immobilised ligand	–	1 µM	remaining binding	83%
CNc1cc(Oc2cc(C(=O)Nc3cc(N4CCN(C)CC4)cc(C(F)(F)F)c3)ccc2C)ncn1	target engagement in cells	inhibitor	chemoproteomics	Huh-7	1 µM	inhibition	-24.1%
CSc1cccnc1N1CCN(Cc2nc3ccccc3[nH]2)CC1	cell-free assay	–	competition with immobilised ligand	–	1 µM	remaining binding	100%
c1ccc(CNc2nc(N3CCOc4ccccc43)nc3c2CCCC3)cc1	target engagement in cells	inhibitor	chemoproteomics	–	20 mM	inhibition	-6.4%
CC/C(=N\NC(=O)NCc1cccc(O)c1)c1ccc(O)c(C)c1O	enzyme activity	inhibitor	–	–	0.1 µM	inhibition	-1.7%
COc1cc(Nc2cnc(C#N)c(O[C@H](C)CN(C)C)n2)ncc1-c1cnn(C)c1	enzyme activity	inhibitor	radiometric	–	1 µM	remaining activity	86%
Cc1sc(C(=O)NC2COC2)cc1-n1cc(NC(=O)Nc2c(F)cccc2Cl)cn1	enzyme activity	inhibitor	–	–	10 µM	remaining activity	95.7%
Nc1ncnc2occ(-c3ccc(NC(=O)Nc4cc(C(F)(F)F)ccc4F)cc3)c12	cell-free assay	inhibitor	–	–	20 µM	remaining signal	1.6%
Cc1nccc(COC(=O)N2C[C@@H]3[C@@H](CNC(=O)c4ccc5[nH]nnc5c4)[C@@H]3C2)n1	cell-free assay	–	competition with immobilised ligand	–	1 µM	remaining binding	98%
CC(C)(C)c1nc(-c2cccc(NS(=O)(=O)c3c(F)cccc3F)c2F)c(-c2ccnc(N)n2)s1	enzyme activity	inhibitor	radiometric	–	1 µM	remaining activity	74%
CS(=O)(=O)N1CCCC(NC(=O)[C@H](CCC2CCCCC2)NC(=O)c2ccc(CNc3ncnc4c3nnn4-c3ccccc3)cc2)C1 (stereo partly drawn)	cell-free assay	–	competition with immobilised ligand	–	0.1 µM	remaining binding	94%
FC(F)(F)Oc1cccc(-c2cnc3ccc(-c4ccncc4)nn23)c1	enzyme activity	inhibitor	radiometric	–	5 µM	activity vs control	56%
